Assay [1] in a line: Selectivity index, ratio of IC50 for ovine COX1 to IC50 for human recombinant COX2.
The target of assay [2] is T1, Prostaglandin G/H synthase 2 (Homo sapiens, UniProt P35354).
T1 sequence (P35354 whole entry): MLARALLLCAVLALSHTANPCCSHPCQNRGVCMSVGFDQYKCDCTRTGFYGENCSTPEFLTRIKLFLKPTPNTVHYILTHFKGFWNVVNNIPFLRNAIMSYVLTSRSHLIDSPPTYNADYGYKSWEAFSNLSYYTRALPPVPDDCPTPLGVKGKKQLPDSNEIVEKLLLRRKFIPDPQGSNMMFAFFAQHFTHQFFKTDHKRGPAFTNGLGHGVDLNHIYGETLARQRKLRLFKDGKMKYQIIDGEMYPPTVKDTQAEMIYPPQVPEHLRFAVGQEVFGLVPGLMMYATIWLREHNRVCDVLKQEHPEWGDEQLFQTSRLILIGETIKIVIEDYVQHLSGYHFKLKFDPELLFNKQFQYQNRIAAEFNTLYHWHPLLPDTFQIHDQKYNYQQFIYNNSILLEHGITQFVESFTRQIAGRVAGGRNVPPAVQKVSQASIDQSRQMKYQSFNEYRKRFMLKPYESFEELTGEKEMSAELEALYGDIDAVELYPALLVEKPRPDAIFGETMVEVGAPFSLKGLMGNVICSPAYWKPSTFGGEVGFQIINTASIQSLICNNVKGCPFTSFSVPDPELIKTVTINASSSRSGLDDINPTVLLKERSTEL
In words: Inhibition of human recombinant COX2 assessed as inhibition of PGF2alpha production from PGH2 by enzyme immunoassay.

In assay [3] the target is T2, Prostaglandin G/H synthase 1 (Ovis aries, UniProt P05979).
T2 sequence (P05979 whole entry): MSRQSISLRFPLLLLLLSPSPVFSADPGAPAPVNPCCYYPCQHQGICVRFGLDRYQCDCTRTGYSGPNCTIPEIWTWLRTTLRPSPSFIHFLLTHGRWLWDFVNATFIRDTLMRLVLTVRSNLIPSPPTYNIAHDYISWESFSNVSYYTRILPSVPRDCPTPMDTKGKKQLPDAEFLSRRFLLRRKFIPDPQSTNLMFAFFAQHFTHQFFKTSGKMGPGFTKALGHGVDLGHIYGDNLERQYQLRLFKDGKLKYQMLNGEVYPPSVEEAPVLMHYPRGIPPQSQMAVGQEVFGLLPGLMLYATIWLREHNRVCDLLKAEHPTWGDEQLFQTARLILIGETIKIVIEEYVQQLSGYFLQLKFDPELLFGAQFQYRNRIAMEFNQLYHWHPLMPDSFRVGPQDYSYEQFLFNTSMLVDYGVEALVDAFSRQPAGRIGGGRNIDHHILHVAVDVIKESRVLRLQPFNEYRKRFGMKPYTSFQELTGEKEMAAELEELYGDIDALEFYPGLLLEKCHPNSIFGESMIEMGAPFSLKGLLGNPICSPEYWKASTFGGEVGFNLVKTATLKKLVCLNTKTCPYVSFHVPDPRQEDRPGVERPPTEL
The assay can be described thus: Inhibition of ovine COX1 assessed as inhibition of PGF2alpha production from PGH2 by enzyme immuno assay. The essentials:
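Ovine COX-1 in Tris-HCl buffer, pH 8.0, with heme, preincubated 10 min at 37 °C. Arachidonic acid started the reaction, which was stopped after 2 min with 1 M HCl. PGH₂ was reduced to PGF2α with stannous chloride, and PGF2α was quantified by competitive EIA with an AChE tracer and Ellman's reagent. IC50 came from concentration–inhibition curves, duplicate determinations.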

pIC50: −log10 of the molar value.

In general, pIC50 refers to −log10 of the IC50, conventionally taken in molar units.

In the case of `NS(=O)(=O)c1ccc(NN2C(=O)CSC2c2ccc(F)cc2)cc1` (stereo not given), in assay [1], the Ratio IC50 amounted to 0.67. The pIC50 in assay [2] is 4.20; in assay [3], 4.38.
For the compound `CS(=O)(=O)c1ccc(NN2C(=O)CSC2c2ccc(Cl)cc2)cc1` (stereo not given), in assay [1], the Ratio IC50 was 0.68. The pIC50 in assay [2] was 3.91; in assay [3], 4.08.
Regarding `CS(=O)(=O)c1ccc(NN2C(=O)CSC2c2ccc(C(F)(F)F)cc2)cc1` (stereo not given), the Ratio IC50 in assay [1] came to 1.61. Besides, the values for the pIC50 in assay [2] and in assay [3] were 4.42 and 4.21, respectively.
`NS(=O)(=O)c1ccc(NN2C(=O)CSC2c2ccc(Cl)cc2)cc1` (stereo not given): in assay [1], the Ratio IC50 stood at 0.85. Further, the pIC50 in assay [2] is 4.34; in assay [3] it was 4.41.
For the compound `NS(=O)(=O)c1ccc(NN2C(=O)CSC2c2ccccc2)cc1` (stereo not given), in assay [1], the Ratio IC50 stood at 1.23. The negative logarithm of the IC50 (pIC50) in assay [2] is 4.11; in assay [3] it was 4.02.
As to `CS(=O)(=O)c1ccc(NN2C(=O)CSC2c2ccccc2)cc1` (stereo not given), the Ratio IC50 in assay [1] stood at 3.16. Also, the results for the pIC50 in assay [2] and in assay [3] were 4.70 and 4.20, respectively.
Turning to `NS(=O)(=O)c1ccc(NN2C(=O)CSC2c2ccc(C(F)(F)F)cc2)cc1` (stereo not given), in assay [1], the Ratio IC50 worked out at 1.05. Further, the pIC50 in assay [2] is 4.29; in assay [3], 4.26.
The like results for `Cc1ccc(C2SCC(=O)N2Nc2ccc(S(C)(=O)=O)cc2)cc1` (stereo not given) were, in that order, 7.27, 4.84 and 3.98.
The like results for `CS(=O)(=O)c1ccc(NN2C(=O)CSC2c2ccc(F)cc2)cc1` (stereo not given) were, in that order, 1.38, 4.34 and 4.20.
Take `Cc1ccc(C2SCC(=O)N2Nc2ccc(S(N)(=O)=O)cc2)cc1` (stereo not given): the Ratio IC50 in assay [1] amounted to 3.49. The values for the pIC50 in assay [2] and in assay [3] were 4.61 and 4.07, respectively.

The record behind these values is ChEMBL document CHEMBL2086241, “Molecular modeling, synthesis and screening of some new 4-thiazolidinone derivatives with promising selective COX-2 inhibitory activity” (Eur J Med Chem, 2012).
